The values that follow come from ChEMBL document CHEMBL1121364, “Nucleoside conjugates as potential antitumor agents. 3. Synthesis and antitumor activity of 1-(beta-D-arabinofuranosyl)cytosine conjugates of corticosteroids” (1980).

Test [1] concerns L1210. Put plainly: Antitumor activity in the mice with intraperitoneal implanted L1210 lymphoid leukemia at the dose 18 and 27.7 mg/kg/day x 5 was determined as percentage increase in the life span as compared with control tumor bearers. The format is functional, Mus musculus. The procedure, abridged: (§1)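 Female C3D2F1/J mice (C3H/HeJ × DBA/2J), groups of six to eight, average weight 25 g. Each mouse got 1 × 10^6 L1210 ascites cells ip, taken from DBA/2Ha donor mice bearing 3-5 day tumors. Compound was dissolved in 0.154 N NaOH and neutralized with 0.154 N HCl (final 0.9% NaCl). Dosed ip daily ×5, starting 24 h after implant. Recorded body weight change on day 8, survival range, median survival and 30-day survivors. ILS = (T/C − 1) × 100.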

Test [2] concerns L1210. Put plainly: Antitumor activity in mice with intraperitoneal implanted L1210 lymphoid leukemia at the dose 9.2 and 13.2 mg/kg/day x 5 was determined as weight change (g/mouse) on 8th day. The format is functional. In outline: (§2)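 C3D2F1/J female mice (C3H/HeJ × DBA/2J), groups of six to eight, average 25 g, inoculated ip with 1 × 10^6 L1210 ascites cells taken from DBA/2Ha donor mice carrying 3-5 day tumors. Compound dissolved in 0.154 N NaOH, then neutralized with 0.154 N HCl to give 0.9% NaCl. Given ip daily for 5 consecutive days starting 24 h after implantation. Body weight change per mouse recorded on day 8.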

In test [3] the test system is L1210. Nature of the test: Antitumor activity in the mice with intraperitoneal implanted L1210 lymphoid leukemia at the dose of 18 and 27.7 mg/kg/day x 5 was determined as mean survival of treated group compared to untreated; 13/9. Type of test: functional, Mus musculus. In outline:
(§3)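 C3D2F1/J female mice (C3H/HeJ female × DBA/2J male), groups of six to eight, average weight 25 g. Inoculated ip with 1 × 10^6 L1210 ascites cells taken from DBA/2Ha donor mice bearing 3-5 day old tumors. Compounds were dissolved in 0.154 N NaOH, neutralized with 0.154 N HCl (final 0.9% NaCl), and given ip daily for 5 days from 24 h post-implant. Median survival T/C; ILS = (T/C − 1) × 100; 30-day survivors counted.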

The subject of test [4] is L1210. Put plainly: Antitumor activity in the mice with intraperitoneal implanted L1210 lymphoid leukemia at the dose 18 and 27.7 mg/kg/day x 5 was determined and number of animals survived on 30 th day were reported; 0/8. Type of test: functional, Mus musculus. In outline:
as §1

Test [5] has as its system L1210. Nature of the test: Antitumor activity in mice with intraperitoneal implanted L1210 lymphoid leukemia at the dose 18 and 27.7 mg/kg/day x 5 was determined as weight change (g/mouse) on 8th day. Type of test: functional. The procedure, abridged: as §2
Test [6] deals with L1210. Nature of the test: Antitumor activity in the mice with intraperitoneal implanted L1210 lymphoid leukemia at the dose of 9.2 and 13.2 mg/kg/day x 5 was determined as mean survival of treated group compared to untreated; 15/11. Type of test: functional, Mus musculus.
Test [7] concerns L1210. Put plainly: Antitumor activity in the mice with intraperitoneal implanted L1210 lymphoid leukemia at the dose 9.2 and 13.2 mg/kg/day x 5 was determined as percentage increase in the life span as compared with control tumor bearers. Type of test: functional, Mus musculus. In outline:
as §3

Test [8] deals with L1210. Put plainly: Antitumor activity in the mice with intraperitoneal implanted L1210 lymphoid leukemia at the dose 9.2 and 13.2 mg/kg/day x 5 was determined as Survival time in days; Range is 11-28 days. Type of test: functional, Mus musculus. The procedure, abridged: as §3
Test [9] concerns L1210. Put plainly: Antitumor activity in the mice with intraperitoneal implanted L1210 lymphoid leukemia at the dose 18 and 27.7 mg/kg/day x 5 was determined as Survival time in days; Range is 9-17 days. Type of test: functional, Mus musculus. The procedure, abridged:
as §1

Test [10] has as its system L1210. Nature of the test: Antitumor activity in the mice with intraperitoneal implanted L1210 lymphoid leukemia at the dose 9.2 and 13.2 mg/kg/day x 5 was determined and number of animals survived on 30 th day were reported; 0/6. Type of test: functional, Mus musculus. In outline: as §3
In test [11] the test system is L1210. Put plainly: Antitumor activity in the mice with intraperitoneal implanted L1210 lymphoid leukemia at the dose 25 mg/kg/day x 5 was determined as percentage increase in the life span as compared with control tumor bearers. Type of test: functional. Particulars: Mus musculus, L1210, ip. In outline: as §1
The test system of test [12] is L1210. Nature of the test: Antitumor activity in the mice with intraperitoneal implanted L1210 lymphoid leukemia at the dose of 18.2 mg/kg/day x 5 was determined as mean survival of treated group compared to untreated; 14.5/10. Type of test: functional, Mus musculus. The procedure, abridged: as §3
Test [13] has as its system L1210. Put plainly: Antitumor activity in mice with intraperitoneal implanted L1210 lymphoid leukemia at the dose 25 mg/kg/day x 5 was determined as weight change (g/mouse) on 8th day. The format is functional. The procedure, abridged:
as §2

For test [14], the system named is L1210. Nature of the test: Antitumor activity in mice with intraperitoneal implanted L1210 lymphoid leukemia at the dose 18.2 mg/kg/day x 5 was determined as weight change (g/mouse) on 8th day. The format is functional. The procedure, abridged: as §2
The subject of test [15] is L1210. Put plainly: Antitumor activity in the mice with intraperitoneal implanted L1210 lymphoid leukemia at the dose 25 mg/kg/day x 5 was determined as Survival time in days; Range is 9-16 days. Type of test: functional, Mus musculus. In outline:
as §1

Test [16] deals with L1210. Nature of the test: Antitumor activity in the mice with intraperitoneal implanted L1210 lymphoid leukemia at the dose 9.2 mg/kg/day x 5 was determined and number of animals survived on 30 th day were reported; 1/7. Type of test: functional, Mus musculus. The procedure, abridged:
as §3

In test [17] the test system is L1210. Nature of the test: Antitumor activity in mice with intraperitoneal implanted L1210 lymphoid leukemia at the dose 5 mg/kg/day x 5 was determined as weight change (g/mouse) on 8th day. The format is functional. In outline: as §2
The subject of test [18] is L1210. Nature of the test: Antitumor activity in the mice with intraperitoneal implanted L1210 lymphoid leukemia at the dose 5 mg/kg/day x 5 was determined and number of animals survived on 30 th day were reported; 0/7. The format is functional, Mus musculus. The procedure, abridged: as §1
Test [19] has as its system L1210. Put plainly: Antitumor activity in the mice with intraperitoneal implanted L1210 lymphoid leukemia at the dose 18.2 mg/kg/day x 5 was determined and number of animals survived on 30 th day were reported; 0/8. Type of test: functional, Mus musculus. The procedure, abridged:
as §1

The subject of test [20] is L1210. Put plainly: Antitumor activity in the mice with intraperitoneal implanted L1210 lymphoid leukemia at the dose 5 mg/kg/day x 5 was determined as percentage increase in the life span as compared with control tumor bearers. Particulars: Mus musculus, L1210, ip. Type of test: functional. The procedure, abridged: as §1
Test [21] has as its system L1210. Nature of the test: Antitumor activity in the mice with intraperitoneal implanted L1210 lymphoid leukemia at the dose 18.2 mg/kg/day x 5 was determined as Survival time in days; Range is 10-19 days. The format is functional, Mus musculus. The procedure, abridged:
as §1

The subject of test [22] is L1210. Put plainly: Antitumor activity in the mice with intraperitoneal implanted L1210 lymphoid leukemia at the dose 9.2 mg/kg/day x 5 was determined as Survival time in days; Range is 14-42 days. The format is functional, Mus musculus. The procedure, abridged: as §3
The test system of test [23] is L1210. Put plainly: Antitumor activity in mice with intraperitoneal implanted L1210 lymphoid leukemia at the dose 9.2 mg/kg/day x 5 was determined as weight change (g/mouse) on 8th day. The format is functional. In outline: as §2
Test [24] has as its system L1210. Nature of the test: Antitumor activity in the mice with intraperitoneal implanted L1210 lymphoid leukemia at the dose of 5 mg/kg/day x 5 was determined as mean survival of treated group compared to untreated; 13.5/9. The format is functional, Mus musculus. In outline: as §3
Test [25] concerns L1210. Put plainly: Antitumor activity in the mice with intraperitoneal implanted L1210 lymphoid leukemia at the dose of 9.2 mg/kg/day x 5 was determined as mean survival of treated group compared to untreated; 17/9. The format is functional, Mus musculus.
Test [26] concerns L1210. Put plainly: Antitumor activity in the mice with intraperitoneal implanted L1210 lymphoid leukemia at the dose 9.2 mg/kg/day x 5 was determined as percentage increase in the life span as compared with control tumor bearers. Type of test: functional. To be noted: Mus musculus, L1210, ip. The procedure, abridged:
as §3

Test [27] has as its system L1210. Put plainly: Antitumor activity in the mice with intraperitoneal implanted L1210 lymphoid leukemia at the dose 18.2 mg/kg/day x 5 was determined as percentage increase in the life span as compared with control tumor bearers. Particulars: Mus musculus, L1210, ip. The format is functional. In outline:
as §1

The subject of test [28] is L1210. Put plainly: Antitumor activity in the mice with intraperitoneal implanted L1210 lymphoid leukemia at the dose 25 mg/kg/day x 5 was determined and number of animals survived on 30 th day were reported; 0/8. Type of test: functional, Mus musculus. In outline: as §1
The subject of test [29] is L1210. Nature of the test: Antitumor activity in the mice with intraperitoneal implanted L1210 lymphoid leukemia at the dose 5 mg/kg/day x 5 was determined as Survival time in days; Range is 9-22 days. Type of test: functional, Mus musculus. The procedure, abridged:
as §1

As usually defined, the ILS is how much longer treated animals lived than controls. Read a low ILS as little gain in survival. With `C[C@H]1C[C@@H]2[C@H]([C@@H](O)C[C@@]3(C)[C@H]2CC[C@]3(O)C(=O)CO)[C@@]2(C)C=CC(=O)C=C12.Nc1ccn([C@@H]2O[C@H](CO)[C@@H](O)[C@@H]2O)c(=O)n1`, the figures for the increase in lifespan (ILS) in the test on L1210 [1] and in the test with L1210 [7] were 44% and 36%, respectively. In addition, the values for the Weight change with L1210 [2] and in the test with L1210 [5] were -2.38 g mouse-1 and -1.38 g mouse-1, respectively. For the same compound, the T/C in the test on L1210 [3] was found to be 13; with L1210 [6], 15. Also, the Survivors with L1210 [4] and in the test with L1210 [10] was 0 each time. Also, the values for the Survival time in the test with L1210 [8] and with L1210 [9] were 11 days and 9 days, respectively.
Consider `Nc1ccn([C@@H]2O[C@H](CO)[C@@H](O)[C@@H]2O)c(=O)n1` [CYTARABINE], for which the ILS at 25 mg/kg/day in the test on L1210 [11] amounted to 19%. Besides, the T/C is on record as 14.5 in the test with L1210 [12], 13.5 with L1210 [24] and 17 in the test on L1210 [25]. Moreover, the Weight change with L1210 [13] is -3.8 g mouse-1; in the test with L1210 [14] it was -3.64 g mouse-1; in the test with L1210 [17], 2 g mouse-1; in the test on L1210 [23], -0.63 g mouse-1. The Survival time in the test on L1210 [15] was found to be 9 days; with L1210 [21] it was 10 days; in the test with L1210 [22], 14 days; in the test on L1210 [29], 9 days. The Survivors with L1210 [16] is given as 1; with L1210 [18], 0; with L1210 [19] it was 0; with L1210 [28], 0. In the test on L1210 [20], this compound yielded an ILS at 5 mg/kg/day of 50%. In addition, in the test on L1210 [26], the ILS at 9.2 mg/kg/day came to 89%. In addition, the ILS at 18.2 mg/kg/day in the test with L1210 [27] came to 45%.
